Experimental data: ChEMBL document CHEMBL1156039, “Nonpeptide urotensin-II receptor antagonists: a new ligand class based on piperazino-phthalimide and piperazino-isoindolinone subunits” (J Med Chem, 2009)
The source made the active and inactive calls. The rule behind the calls is not given here. Where a SMILES comes first, the peptide text is derived from it. Bridges are numbered along the chain shown (N, C = ends). [ ]: non-standard residue; d: D form. 2Nal = N[C@@H](Cc1ccc2ccccc2c1)C(=O)O

Key:
Urotensin-2 receptor [1] = target: T1, Urotensin-2 receptor (Homo sapiens, UniProt Q9UKP6); assay: Antagonist activity at urotensin 2 receptor in human RMS13 cells assessed as inhibition of urotensin 2-induced intracellular calcium mobilization after 1 hr by FLIPR assay; assay type: functional, cell-based
T1 sequence (Q9UKP6 whole entry): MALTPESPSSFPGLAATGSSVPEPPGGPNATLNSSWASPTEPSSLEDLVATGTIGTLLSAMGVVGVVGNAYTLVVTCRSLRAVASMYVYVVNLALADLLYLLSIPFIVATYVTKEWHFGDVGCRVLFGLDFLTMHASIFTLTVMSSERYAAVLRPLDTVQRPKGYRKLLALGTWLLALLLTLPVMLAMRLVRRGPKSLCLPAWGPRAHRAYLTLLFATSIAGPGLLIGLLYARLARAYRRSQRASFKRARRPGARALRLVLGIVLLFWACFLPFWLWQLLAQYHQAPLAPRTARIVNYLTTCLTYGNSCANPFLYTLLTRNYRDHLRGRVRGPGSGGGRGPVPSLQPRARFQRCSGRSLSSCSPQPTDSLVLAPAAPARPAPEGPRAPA
Procedure, shortened: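 Human rhabdomyosarcoma (RMS13) cells expressing endogenous UT. Inhibition of U-II-driven calcium mobilization measured by FLIPR; N = 2-6.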

[2] = Half life in human liver microsomes; assay type: ADME, Microsome
[3] = Oral bioavailability in rat; assay type: ADME, organism-based; conditions: in vivo
[4] = Half life in rat; assay type: ADME, organism-based; conditions: in vivo
Urotensin-2 receptor [5] = target: T1, Urotensin-2 receptor; assay: Displacement of [125I]urotensin 2 from urotensin 2 receptor in human RMS13 cells by scintillation proximity assay; assay type: cell-based
Urotensin-2 receptor [6] = target: T2, Urotensin-2 receptor (Rattus norvegicus, UniProt P49684); assay: Antagonist activity at rat urotensin 2 receptor expressed in CHOK1 cells assessed as inhibition of urotensin 2-induced intracellular calcium mobilization after 10 min by FLIPR assay
T2 sequence (P49684 whole entry): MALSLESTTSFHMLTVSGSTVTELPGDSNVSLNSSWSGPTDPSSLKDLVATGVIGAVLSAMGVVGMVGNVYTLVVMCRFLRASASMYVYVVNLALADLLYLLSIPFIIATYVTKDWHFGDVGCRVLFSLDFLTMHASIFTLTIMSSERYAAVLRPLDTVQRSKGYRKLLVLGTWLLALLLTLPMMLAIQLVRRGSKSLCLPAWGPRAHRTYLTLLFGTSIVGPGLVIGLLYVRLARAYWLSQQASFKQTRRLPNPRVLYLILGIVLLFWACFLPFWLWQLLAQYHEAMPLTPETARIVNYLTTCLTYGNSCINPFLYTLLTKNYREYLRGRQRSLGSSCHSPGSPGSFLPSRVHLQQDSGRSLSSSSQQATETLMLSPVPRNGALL

Urotensin-2 receptor [7] = target: T2, Urotensin-2 receptor; assay: Antagonist activity at rat urotensin 2 receptor expressed in CHOK1 cells assessed as inhibition of urotensin 2-induced intracellular calcium mobilization after 1 hr by FLIPR assay; assay type: functional, cell-based, CHO-K1
Procedure, shortened: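 Stable CHO-K1 line expressing rat UT, selected with G418 and seeded 24 h ahead. Cells loaded with calcium dye for 1 h at 37 °C in HBSS/20 mM HEPES/0.1% BSA/2.5 mM probenecid, pH 7.4. Compound preincubated 10 min, then agonist added: goby U-II 0.1 nM or peptide agonist 0.3 or 1 nM. FLIPR calcium read at 23 °C; N = 2-6.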

Rattus norvegicus [8] = assay: Inhibition of ear flushing in Sprague-Dawley rat ear-flush model assessed as complete attenuation of urotensin 2-induced increase in ear pinna temperature at 10 mg/kg, iv administered 15 mins prior to urotensin 2 challenge; assay type: functional, organism-based; set-up: dose 10 mg/kg
Rattus norvegicus [9] = assay: Inhibition of ear flushing in Sprague-Dawley rat ear-flush model assessed as attenuation of urotensin 2-induced increase in ear pinna temperature at 3 mg/kg, iv administered 15 mins prior to urotensin 2 challenge; assay type: functional, organism-based; set-up: dose 3 mg/kg
[10] = Inhibition of alpha1 adrenergic receptor at 10 uM
Procedure, shortened: (§1)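 Part of a contract panel of 50 receptors and ion channels. Each target was run as a binding assay with a reference ligand, with the test compound at 10 μM.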

[11] = target: T3, Muscarinic acetylcholine receptor M1 (Homo sapiens) (UniProt P11229); assay: Inhibition of human muscarinic M1 receptor at 10 uM
T3 sequence (whole entry): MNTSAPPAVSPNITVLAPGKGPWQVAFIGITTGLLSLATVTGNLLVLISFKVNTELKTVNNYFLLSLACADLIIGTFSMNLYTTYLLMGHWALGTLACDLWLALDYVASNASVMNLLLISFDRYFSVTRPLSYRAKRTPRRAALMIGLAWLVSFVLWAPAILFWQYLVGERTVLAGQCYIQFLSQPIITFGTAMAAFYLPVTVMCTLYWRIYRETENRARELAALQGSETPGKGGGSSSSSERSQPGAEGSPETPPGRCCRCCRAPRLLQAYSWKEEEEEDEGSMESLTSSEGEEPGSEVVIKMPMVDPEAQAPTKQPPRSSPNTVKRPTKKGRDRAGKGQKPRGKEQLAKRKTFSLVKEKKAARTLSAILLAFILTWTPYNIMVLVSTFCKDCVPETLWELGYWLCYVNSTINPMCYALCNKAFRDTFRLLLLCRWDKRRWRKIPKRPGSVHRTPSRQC

[12] = target: Muscarinic acetylcholine receptor M3 (Homo sapiens) (UniProt P20309); assay: Inhibition of human muscarinic M3 receptor at 10 uM
Sequence of Muscarinic acetylcholine receptor M3 (Homo sapiens) (P20309 whole entry, looked up): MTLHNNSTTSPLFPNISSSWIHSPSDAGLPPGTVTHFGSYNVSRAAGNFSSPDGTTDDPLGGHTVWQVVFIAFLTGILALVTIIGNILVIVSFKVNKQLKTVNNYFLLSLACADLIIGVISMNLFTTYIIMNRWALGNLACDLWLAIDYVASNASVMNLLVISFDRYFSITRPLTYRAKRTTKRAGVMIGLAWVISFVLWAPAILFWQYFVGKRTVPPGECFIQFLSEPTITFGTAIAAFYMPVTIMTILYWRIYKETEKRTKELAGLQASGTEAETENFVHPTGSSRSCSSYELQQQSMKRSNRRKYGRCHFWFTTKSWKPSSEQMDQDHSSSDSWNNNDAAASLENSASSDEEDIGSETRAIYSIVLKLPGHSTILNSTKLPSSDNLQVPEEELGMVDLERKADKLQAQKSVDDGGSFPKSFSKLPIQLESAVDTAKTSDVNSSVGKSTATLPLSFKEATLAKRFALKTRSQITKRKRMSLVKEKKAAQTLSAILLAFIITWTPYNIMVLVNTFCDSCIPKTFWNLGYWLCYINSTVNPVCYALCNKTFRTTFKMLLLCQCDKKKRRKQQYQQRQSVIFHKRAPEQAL

[13] = target: T4, 5-hydroxytryptamine receptor 1A (Homo sapiens) (UniProt P08908); assay: Inhibition of human 5HT1A receptor at 10 uM
T4 sequence (whole entry): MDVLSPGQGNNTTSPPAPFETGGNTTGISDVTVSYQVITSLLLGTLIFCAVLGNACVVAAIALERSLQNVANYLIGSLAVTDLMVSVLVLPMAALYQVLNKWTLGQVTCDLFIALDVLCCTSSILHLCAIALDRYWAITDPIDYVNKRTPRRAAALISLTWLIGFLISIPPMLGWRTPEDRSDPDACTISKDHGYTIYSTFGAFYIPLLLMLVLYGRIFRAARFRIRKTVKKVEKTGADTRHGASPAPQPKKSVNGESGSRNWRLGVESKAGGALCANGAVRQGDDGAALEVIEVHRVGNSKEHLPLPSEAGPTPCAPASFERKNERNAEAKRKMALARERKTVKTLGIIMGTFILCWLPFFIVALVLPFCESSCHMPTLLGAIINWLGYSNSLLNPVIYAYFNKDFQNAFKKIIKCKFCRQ

[14] = target: 5-hydroxytryptamine receptor 1B (Homo sapiens) (UniProt P28222); assay: Inhibition of 5HT1B receptor at 10 uM
Sequence of 5-hydroxytryptamine receptor 1B (Homo sapiens) (P28222 whole entry): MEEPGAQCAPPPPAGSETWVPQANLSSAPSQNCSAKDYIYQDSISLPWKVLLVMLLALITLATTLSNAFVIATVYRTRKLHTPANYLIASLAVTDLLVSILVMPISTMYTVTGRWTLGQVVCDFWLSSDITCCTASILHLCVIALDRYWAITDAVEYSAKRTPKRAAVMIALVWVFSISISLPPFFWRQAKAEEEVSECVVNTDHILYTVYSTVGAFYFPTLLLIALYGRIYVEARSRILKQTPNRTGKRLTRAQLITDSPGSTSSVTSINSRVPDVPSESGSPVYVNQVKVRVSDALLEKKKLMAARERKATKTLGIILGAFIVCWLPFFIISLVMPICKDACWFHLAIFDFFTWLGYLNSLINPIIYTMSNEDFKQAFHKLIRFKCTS

[15] = Inhibition of sodium channel site 2 at 10 uM; procedure, shortened: as §1
Aorta = assay: Vasorelaxant activity in Wistar rat thoracic aortic ring assessed as inhibition of contraction at 100 nM
Urotensin-2 receptor [16] = target: T2, Urotensin-2 receptor; assay: Displacement of [125I]urotensin 2 from rat urotensin 2 receptor expressed in CHOK1 cells by scintillation proximity assay; assay type: cell-based, CHO-K1
Procedure, shortened: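 Membranes from CHO cells stably expressing rat UT were precoupled to WGA-coated SPA beads (15 μg membrane/mg beads, 30 min, room temperature) in 50 mM Tris-HCl, 5 mM MgCl2, 0.1% BSA, pH 7.4. Final conditions: 1.0 mg beads per well, 0.17 nM [125I]-[Tyr]-rat U-II, and varied compound concentrations, shaken 3 h at 22 °C. Nonspecific binding was defined with 1 μM rat U-II.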

[17] = in the assay text read “after 10 min” for “after 1 hr”

SMILES	IC50 (Urotensin-2 receptor [1]) [nM]	Ki (Urotensin-2 receptor [5]) [nM]	IC50 (Urotensin-2 receptor [6]) [nM]	also measured
COc1ccc(CN2C(=O)c3cccc(N4CCN([C@H](C)c5ccccc5)CC4)c3C2=O)cc1OC	1900			half-life [2]: 29 min; bioavailability [3]: 33%; half-life [4]: 240 min
COc1ccc(CN2C(=O)c3cccc(N4CCN(Cc5c(F)cccc5F)CC4)c3C2=O)cc1OC		310	1000	half-life [2]: < 3 min
CCN1CCN(c2cccc3c2CN([C@H](CCCN(C)S(=O)(=O)c2cccs2)c2ccc(OC)c(OC)c2)C3=O)CC1		< 5		
COc1ccc([C@@H](CCCNS(=O)(=O)c2ccc(Cl)s2)N2C(=O)c3cccc(N4CCN([C@H](C)c5ccccc5)CC4)c3C2=O)cc1OC			1700	
Cc1cc(NC(=O)NCCN2CCC(O)(Cc3ccccc3)CC2)c2ccccc2n1 [PALOSURAN]	320	41		IC50 (Urotensin-2 receptor [7]; [17]): > 75000 nM
COc1ccc(CN2C(=O)c3cccc(N4CCN(Cc5ccccc5)CC4)c3C2=O)cc1OC		160		half-life [2]: < 3 min
CCN1CCN(c2cccc3c2CN([C@H](CCCNc2cncc(Cl)n2)c2ccc(OC)c(OC)c2)C3=O)CC1	500	62	1	
COc1ccc(C(CNS(=O)(=O)c2cccs2)N2C(=O)c3cccc(N4CCN([C@@H](C)c5ccccc5)CC4)c3C2=O)cc1OC (stereo not given in full)		290		IC50 (Urotensin-2 receptor [7]; [17]): 75 nM
COc1ccc([C@@H](CCCN(C)S(=O)(=O)c2cccs2)N2Cc3c(cccc3N3CCN(C(C)C)CC3)C2=O)cc1OC	500			
CCN1CCN(c2cccc3c2CN([C@H](CCCNS(=O)(=O)c2cccs2)c2ccc(OC)c(OC)c2)C3=O)CC1				Activity (Rattus norvegicus [8]): Active; Activity (Rattus norvegicus [9]): Active; inhibition [10]: 68%; inhibition [11]: 65%; inhibition [12]: 55%; inhibition [13]: 93%; inhibition [14]: 66%; inhibition [15]: 59%; inhibition at 0.1 µM (Aorta): 74%
COc1ccc(C(CN)N2C(=O)c3cccc(N4CCN([C@@H](C)c5ccccc5)CC4)c3C2=O)cc1OC (stereo not given in full)		700		IC50 (Urotensin-2 receptor [7]; [17]): 300 nM
COc1ccc(C(CNC(=O)OC(C)(C)C)N2C(=O)c3cccc(N4CCN([C@@H](C)c5ccccc5)CC4)c3C2=O)cc1OC (stereo not given in full)		430	120	
COc1ccc(C(CCNC(=O)OC(C)(C)C)N2C(=O)c3cccc(N4CCN([C@@H](C)c5ccccc5)CC4)c3C2=O)cc1OC (stereo not given in full)		540	110	
COc1ccc([C@@H](CCCCNC(=O)OC(C)(C)C)N2C(=O)c3cccc(N4CCN([C@H](C)c5ccccc5)CC4)c3C2=O)cc1OC		> 10000		IC50 (Urotensin-2 receptor [7]; [17]): 65000 nM
CCN1CCN(c2cccc3c2CN([C@H](CCCNc2cncc(OC)n2)c2ccc(OC)c(OC)c2)C3=O)CC1	62	8		IC50 (Urotensin-2 receptor [7]; [17]): 4 nM
CCN1CCN(c2cccc3c2CN([C@H](CCCNS(=O)(=O)c2cn(C)c(C)n2)c2ccc(OC)c(OC)c2)C3=O)CC1	51	25		IC50 (Urotensin-2 receptor [7]): 23 nM
COc1ccc([C@@H](CCCNS(C)(=O)=O)N2C(=O)c3cccc(N4CCN([C@H](C)c5ccccc5)CC4)c3C2=O)cc1OC		1400	110	
COc1cc(Br)c(S(=O)(=O)Nc2ccc(C(F)(F)F)c(O[C@@H]3CCN(C)C3)c2)cc1OC				IC50 (Urotensin-2 receptor [7]; [17]): 34 nM; Activity (Rattus norvegicus [8]): Active; inhibition at 0.1 µM (Aorta): 97%
CC(=O)N[C@H]1CSSC[C@@H](C(N)=O)NC(=O)[C@H](Cc2ccc3ccccc3c2)NC(=O)[C@H](CCCCN)NC(=O)[C@H](Cc2c[nH]c3ccccc23)NC(=O)[C@H](Cc2ccccc2)NC1=O (Ac-CFWK[2Nal]C-NH2; disulfide 1-6)				Ki (Urotensin-2 receptor [16]): 0.12 nM; EC50 (Urotensin-2 receptor [7]): 0.54 nM
COc1ccc([C@@H](CCCNC(=O)c2cnoc2C)N2Cc3c(cccc3N3CCN([C@H](C)c4ccccc4)CC3)C2=O)cc1OC	320	15		IC50 (Urotensin-2 receptor [7]; [17]): 6 nM
COc1ccc(C(CCNS(=O)(=O)c2cccs2)N2C(=O)c3cccc(N4CCN([C@H](C)c5ccccc5)CC4)c3C2=O)cc1OC (stereo not given in full)		270	120	
CCN1CCN(c2cccc3c2CN([C@H](CCCNC(=O)c2cccs2)c2ccc(OC)c(OC)c2)C3=O)CC1	140			
COc1ccc([C@@H](CCCN(C)S(=O)(=O)c2cccs2)N2Cc3c(cccc3N3CCN(C)CC3)C2=O)cc1OC		< 6		
COc1ccc([C@@H](CCCN(C)S(=O)(=O)c2cccs2)N2Cc3c(cccc3N3CCN(C4CC4)CC3)C2=O)cc1OC	1200			
COc1ccc(C(CCCNS(=O)(=O)c2cccs2)N2C(=O)c3cccc(N4CCN([C@H](C)c5ccccc5)CC4)c3C2=O)cc1OC (stereo not given in full)	250			
CCN1CCN(c2cccc3c2[C@H]2CCC[C@H](c4ccc(OC)c(OC)c4)N2C3=O)CC1			14	
